Source: the array DNA melting data of Ke et al. (doi:10.1101/2024.01.08.574731)

How the values were obtained:
[1] = folding enthalpy; higher = less favourable; fluorescence melt of hairpins on a sequencing array, two-state fit; conditions: sodium 0.088 M
Outline: (§1)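 Hairpins were imaged by Cy3 fluorescence on a sequenced MiSeq flow cell with annealed Cy3 and quencher oligos, in 50 mM Na-HEPES pH 8.0, 25 mM NaCl, in 2.5 °C steps up to 60 °C. Bootstrapped two-state fits of normalised signals gave melting temperature and folding enthalpy. Four replicates were combined by inverse variance, and fitted temperatures were raised by 9.35 °C to match UV melts.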

[2] = melting temperature; fluorescence melt of hairpins on a sequencing array, two-state fit, raised by 9.35 °C to match UV melts; conditions: sodium 0.088 M
Outline: as §1

Row | Sequence | folding enthalpy [1] | Tm [2]
1 | GGGTCGGGAAACCGACTC (.(((((....))))).) | -14.4 kcal/mol | 58.9 °C
2 | GGGTCGGGAAACCGGCCC (((.(((....))).))) | -36.3 kcal/mol | 67.1 °C
3 | GGGTCTACGAAAGTACCC (((..(((....)))))) | -22.5 kcal/mol | 40.1 °C
4 | GGGTCTGAAAAGACCC ((((((....)))))) | -26 kcal/mol | 68.4 °C
5 | GGGTCTGGAAACAAACCC ((((.((....)).)))) | -31.6 kcal/mol | 37.9 °C
6 | GGGTCTGGAAACAGGCTC (.(.(((....))).).) | -23.2 kcal/mol | 39.9 °C
7 | GGGTCTGGAAACGGATCC ((.((.(....).)).)) | -33 kcal/mol | 41.8 °C
8 | GGGTGAACGAAAGTTCCC (((..(((....)))))) | -14.9 kcal/mol | 50.1 °C
9 | GGGTGAGGAAACTCGCCC (((.(((....))).))) | -34 kcal/mol | 57.4 °C
10 | GGGTGCGAAAGCAACCCC ((((((....)))..))) | -12.4 kcal/mol | 66.6 °C
11 | GGGTGCGAAAGCACACCC ((((((....)))..))) | -10.4 kcal/mol | 58.3 °C
12 | GGGTGCGAAAGCACGCCC ((((((....)))..))) | -10.2 kcal/mol | 55.3 °C
13 | GGGTGCGAAAGCAGGCCC ((((((....)))..))) | -18.2 kcal/mol | 52.9 °C
14 | GGGTGCGAAAGCATACCC ((((((....)))..))) | -19.8 kcal/mol | 53.5 °C
15 | GGGTGCGGAAACGTACCC ((((.((....)).)))) | -41.5 kcal/mol | 61.2 °C
16 | GGGTGCGGAAACGTGCCC (((..((....))..))) | -39.8 kcal/mol | 57.3 °C
17 | GGGTGGGGAAACCTGCCC (((..((....))..))) | -25.5 kcal/mol | 49.7 °C
18 | GGGTGTGCGAAAGCACCC (((..(((....)))))) | -11.3 kcal/mol | 56.6 °C
19 | GGGTGTGGAAACACACTC (.(((((....))))).) | -23.5 kcal/mol | 55.4 °C
20 | GGGTGTGGAAACACATCC ((.((((....)))).)) | -26.4 kcal/mol | 52.5 °C
21 | GGGTGTGGAAACATACCC ((((.((....)).)))) | -45.6 kcal/mol | 52.1 °C
22 | GGGTTACGAAAGTAGCCC (((.(((....))).))) | -45.7 kcal/mol | 59.6 °C
23 | GGGTTCGAAAGAAAGCCC ((((((....)))..))) | -16 kcal/mol | 36 °C

Row | Sequence | folding enthalpy [1] | Tm [2]
24 | GGGTTCGAAAGAACGCCC ((((((....)))..))) | -11.2 kcal/mol | 50 °C
25 | GGGTTCGAAAGAAGGCCC ((((((....)))..))) | -20.7 kcal/mol | 35.6 °C
26 | GGGTTCGGAAACGAACTC (.(((((....))))).) | -23.3 kcal/mol | 53.8 °C
27 | GGGTTCGGAAACGGACTC (.((.((....)).)).) | -25.9 kcal/mol | 39.1 °C
28 | GGGTTGCGAAAGCACCC (((.(((....)))))) | -23.7 kcal/mol | 62.9 °C
29 | GGGTTGCGAAAGCACCCC (((.(((....))).))) | -19.4 kcal/mol | 62.9 °C
30 | GGGTTGGCGAAAGCCCCC (((..(((....)))))) | -15.3 kcal/mol | 46.3 °C
31 | GGGTTGGGAAACCAGTCC ((..(((....)))..)) | -16.4 kcal/mol | 38 °C
32 | GGGTTGGGAAACCGACTC (.((.((....)).)).) | -16.3 kcal/mol | 41.2 °C
33 | GGGTTTCGAAAGAACCCC (((.(((....))).))) | -26.1 kcal/mol | 51.3 °C
34 | GGGTTTGGAAACAAATCC ((.((((....)))).)) | -39.6 kcal/mol | 47.4 °C
35 | GGGTTTGGAAACAAGCCC (((.(((....))).))) | -32.1 kcal/mol | 52.7 °C
36 | GGTAACGAAAGTTACC ((((((....)))))) | -34.7 kcal/mol | 64.1 °C
37 | GGTAACGAAAGTTGAACC ((((((....)))..))) | -14.2 kcal/mol | 30.1 °C
38 | GGTAACGAAAGTTTCACC ((((((....)))..))) | -9.74 kcal/mol | 28.8 °C
39 | GGTAACGAAAGTTTTACC ((((((....)))..))) | -9.8 kcal/mol | 29.7 °C
40 | GGTAACGGAAACGTTATC (.(((((....))))).) | -24.5 kcal/mol | 46.4 °C
41 | GGTAACGGAAACGTTGCC ((.((((....)))).)) | -50.5 kcal/mol | 53.8 °C
42 | GGTAACGGAAACGTTGTC (..((((....))))..) | -16.8 kcal/mol | 31.6 °C
43 | GGTAAGGCGAAAGCCACC (((..(((....)))))) | -15.3 kcal/mol | 43.7 °C
44 | GGTAAGGGAAACCCTACC ((((.((....)).)))) | -24.3 kcal/mol | 40 °C
45 | GGTAAGGGAAACCTTATC (.(((((....))))).) | -25.6 kcal/mol | 38.1 °C
46 | GGTAATACGAAAGTAACC (((..(((....)))))) | -9.63 kcal/mol | 22.7 °C

Row | Sequence | folding enthalpy [1] | Tm [2]
47 | GGTAATCGAAAGATAACC (((.(((....))).))) | -26.3 kcal/mol | 41.7 °C
48 | GGTAATGGAAACATTGCC ((.((((....)))).)) | -29.2 kcal/mol | 46.7 °C
49 | GGTACAACGAAAGTTACC (((..(((....)))))) | -17.3 kcal/mol | 33.3 °C
50 | GGTACAGGAAACCGTACC (((((.(....).))))) | -33 kcal/mol | 47.1 °C
51 | GGTACAGGAAACTGTACC (((((((....))))))) | -44.5 kcal/mol | 59.3 °C
52 | GGTACAGGAAACTGTGTC (..((((....))))..) | -17.6 kcal/mol | 28.9 °C
53 | GGTACCCGAAAGGGACC (((.(((....)))))) | -25.9 kcal/mol | 54.5 °C
54 | GGTACCGAAAGGTAGACC ((((((....)))..))) | -13.2 kcal/mol | 41 °C
55 | GGTACCGAAAGGTGAACC ((((((....)))..))) | -15.5 kcal/mol | 37.1 °C
56 | GGTACCGCGAAAGCGACC (((..(((....)))))) | -10.2 kcal/mol | 28.1 °C
57 | GGTACCGGAAACGGTATC (.(((((....))))).) | -23.9 kcal/mol | 51.6 °C
58 | GGTACGAAAGTACC (((((....))))) | -30.4 kcal/mol | 65.8 °C
59 | GGTACGACGAAAGTCACC (((..(((....)))))) | -13.4 kcal/mol | 32.9 °C
60 | GGTACGCGAAAGCGAACC (((.(((....))).))) | -24.8 kcal/mol | 58 °C
61 | GGTACGGGAAACCGTACC (((((((....))))))) | -33.4 kcal/mol | 67.8 °C
62 | GGTACGGGAAACCGTATC (.(((((....))))).) | -25.7 kcal/mol | 49.7 °C
63 | GGTACGGGAAACTGTACC (((((.(....).))))) | -34.3 kcal/mol | 50.9 °C
64 | GGTACTCGAAAGAGAACC (((.(((....))).))) | -30 kcal/mol | 49.8 °C
65 | GGTACTGGAAACAGTATC (.(((((....))))).) | -21.3 kcal/mol | 44.4 °C
66 | GGTACTGGAAACGGTATC (.(((.(....).))).) | -13 kcal/mol | 27.7 °C
67 | GGTAGAGGAAACTCCACC (((.(((....))).))) | -28.2 kcal/mol | 31.6 °C
68 | GGTAGCGAAAGCTAAACC ((((((....)))..))) | -15 kcal/mol | 42.8 °C
